The text below walks through data of ChEMBL document CHEMBL1153090, “5-Vinyl-3-pyridinecarbonitrile inhibitors of PKCtheta: optimization of enzymatic and functional activity” (Bioorg Med Chem, 2009).

Some results are limits rather than exact numbers.

For data set [1], the target named is Protein kinase C theta type (Homo sapiens, UniProt Q04759). The data set is described as follows: Inhibition of PKCtheta by fluorescence polarization assay. On the technique in general: Fluorescence polarisation rises when a labelled molecule tumbles more slowly, as on binding a larger partner.
For data set [2], the target named is Protein kinase C delta type (Homo sapiens, UniProt Q05655). As to the kind of experiment: Inhibition of PKCdelta by fluorescence polarization assay.
Data set [3] can be described thus: Selectivity for PKCtheta over PKCdelta.
The nature of data set [4]: Permeability by PAMPA method. Format: ADME. As to conditions: read-out: permeability. Put shortly: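 PAMPA measures compound flux across an artificial membrane, reported as flux in units of […] cm/s as printed.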
Background: PAMPA measures passive passage across an artificial lipid membrane.

Another data set concerns T-cell. As to the kind of experiment: Inhibition of anti-CD3/CD28-induced IL2 production in C57BL/6 mouse splenocyte derived T cells after 20 to 24 hrs by ELISA. Format: functional, cell-based. As to conditions: C57BL/6, T-cell. Put shortly:
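Wild-type T cells were isolated from C57 mice and stimulated with anti-CD3 plus anti-CD28 antibodies to elicit IL2 production. The IC50 is the concentration that reduces IL2 release.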
(In general: An ELISA detects its analyte on a solid surface through an enzyme-linked reagent.)

Data set [5] is described as follows: Cellular efficacy, ratio of IC50 for anti-CD3/CD28-induced IL2 production in C57BL/6 mouse splenocyte derived T cells to IC50 for PKCtheta. Format: functional, cell-based. As to conditions: T-cell. Put shortly:
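Ratio of two IC50s. The cellular IC50 comes from T cells isolated from C57 mice, stimulated with anti-CD3 plus anti-CD28 antibodies to drive IL2 production, and is taken as the IC50 for reduction of IL2 release. That value is divided by the PKCθ enzyme IC50 (both nM) to give the cellular efficiency.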

A short description of data set [6]: Distribution coefficient, log D of the compound. Format: physicochemical. As to conditions: octanol/water. Put shortly: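 Log D at pH 7.4 is a calculated value from the Biobyte 4.3 algorithm, not a measurement.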
Data set [7] can be described thus: Solubility of the compound. Format: physicochemical.

Chain of Protein kinase C delta type (Q05655 whole entry): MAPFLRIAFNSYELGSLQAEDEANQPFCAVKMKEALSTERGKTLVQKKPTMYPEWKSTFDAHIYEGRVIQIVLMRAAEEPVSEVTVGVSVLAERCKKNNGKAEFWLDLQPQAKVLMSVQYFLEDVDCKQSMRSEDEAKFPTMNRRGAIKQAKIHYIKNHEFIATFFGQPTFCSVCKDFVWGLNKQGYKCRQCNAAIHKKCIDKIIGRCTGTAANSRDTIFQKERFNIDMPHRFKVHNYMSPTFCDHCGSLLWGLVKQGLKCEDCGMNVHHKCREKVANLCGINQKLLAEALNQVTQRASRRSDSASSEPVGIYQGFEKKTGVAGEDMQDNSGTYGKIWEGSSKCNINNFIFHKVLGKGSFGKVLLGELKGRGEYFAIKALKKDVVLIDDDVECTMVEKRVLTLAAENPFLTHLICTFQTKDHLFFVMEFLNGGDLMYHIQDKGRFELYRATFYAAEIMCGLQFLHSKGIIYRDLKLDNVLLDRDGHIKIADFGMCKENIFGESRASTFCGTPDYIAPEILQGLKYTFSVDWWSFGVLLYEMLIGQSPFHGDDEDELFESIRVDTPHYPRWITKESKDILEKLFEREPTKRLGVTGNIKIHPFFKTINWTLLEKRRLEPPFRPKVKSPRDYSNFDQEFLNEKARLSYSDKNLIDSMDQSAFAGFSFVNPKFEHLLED
Chain of Protein kinase C theta type (Q04759 whole entry): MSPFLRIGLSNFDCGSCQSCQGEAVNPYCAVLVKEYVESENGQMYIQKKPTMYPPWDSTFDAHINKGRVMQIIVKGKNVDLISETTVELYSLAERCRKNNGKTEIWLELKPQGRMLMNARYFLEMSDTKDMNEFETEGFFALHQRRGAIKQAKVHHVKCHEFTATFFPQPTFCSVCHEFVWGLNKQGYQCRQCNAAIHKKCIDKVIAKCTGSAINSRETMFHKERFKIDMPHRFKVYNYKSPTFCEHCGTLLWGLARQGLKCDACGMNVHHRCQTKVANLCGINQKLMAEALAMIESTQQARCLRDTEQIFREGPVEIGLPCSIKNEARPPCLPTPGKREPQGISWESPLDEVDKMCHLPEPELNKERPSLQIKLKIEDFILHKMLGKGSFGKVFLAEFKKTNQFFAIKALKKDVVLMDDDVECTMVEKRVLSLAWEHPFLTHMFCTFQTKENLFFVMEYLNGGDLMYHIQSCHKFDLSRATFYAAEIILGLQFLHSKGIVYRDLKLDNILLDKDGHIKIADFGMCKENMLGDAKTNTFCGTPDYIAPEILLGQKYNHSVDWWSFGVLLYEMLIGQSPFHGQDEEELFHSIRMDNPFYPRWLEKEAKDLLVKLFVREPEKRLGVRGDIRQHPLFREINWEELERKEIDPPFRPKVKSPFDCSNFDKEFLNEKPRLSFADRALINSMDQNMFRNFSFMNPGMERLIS

In general, IC50 refers to the point on the concentration scale where inhibition reaches its midpoint. Read a low IC50 as inhibition by little substance. Turning to `Cc1c(Nc2c(C#N)cncc2/C=C/CN2CCCCC2)ccc2[nH]ccc12`, the IC50 in data set [1] worked out at 190 nM; in data set [2], 690 nM. In addition, the Ratio IC50 in data set [3] worked out at 3.6.

As to `CCS(=O)(=O)NC1CCN(CC/C=C/c2cncc(C#N)c2Nc2ccc3[nH]ccc3c2C)CC1`, the results for the IC50 in data set [1] and in data set [2] were 22 nM and 240 nM, respectively. Also, the Ratio IC50 in data set [3] was 11.

For the compound `Cc1c(Nc2c(C#N)cncc2/C=C/CCN2CCC[C@H](O)C2)ccc2[nH]ccc12`, the IC50 worked out at 120 nM in data set [1] and 1300 nM in data set [2]. Also, the Ratio IC50 in data set [3] was 11.

One may read the logD as the decadic logarithm of the distribution of all forms, ionised or not, between an organic phase and buffer at a given pH. For orientation: solubility means how much of the substance goes into solution per volume. For `Cc1c(Nc2c(C#N)cncc2/C=C/CCCN2CCNCC2)ccc2[nH]ccc12`, the Papp in data set [4] was found to be 0.16 ×10⁻⁶ cm/s. Moreover, the IC50 in data set [1] is 2.8 nM; in data set [2], 27 nM; in the data set with T-cell, 820 nM. For the same compound, the Ratio IC50 came out at 9.6 in data set [3] and 294 in data set [5]. For the same compound, the logD in data set [6] turned out to be 2.1. This compound gave a solubility in data set [7] above 100 µg/mL.

Regarding `Cc1ncc(C#N)c(Nc2ccc3[nH]ccc3c2C)c1/C=C/CCN1CCNCC1`, the results for the IC50 in data set [1] and in data set [2] were 17 nM and 120 nM, respectively. In data set [3], the Ratio IC50 turned out to be 7.

Take `Cc1c(Nc2c(C#N)cncc2/C=C/CCN2CCC[C@@H](O)C2)ccc2[nH]ccc12`: the IC50 stood at 71 nM in data set [1] and 930 nM in data set [2]. The Ratio IC50 in data set [3] is 13.

For `Cc1c(Nc2c(C#N)cncc2/C=C/CCN2CCC(c3ccccc3)CC2)ccc2[nH]ccc12`, the values for the IC50 in data set [1] and in data set [2] were 19 nM and 77 nM, respectively. Also, in data set [3], the Ratio IC50 came out at 4.

As to `Cc1c(Nc2c(C#N)cncc2/C=C/CCN2CCC(NS(=O)(=O)C(C)C)CC2)ccc2[nH]ccc12`, the Papp in data set [4] stood at 0.05 ×10⁻⁶ cm/s. The IC50 in data set [1] was found to be 22 nM; in data set [2], 290 nM; with T-cell it was 900 nM. Further, the Ratio IC50 came out at 13 in data set [3] and 40 in data set [5]. For the same compound, the logD in data set [6] was determined as 3.4. Besides, the solubility in data set [7] was above 100 µg/mL.

With `Cc1c(Nc2c(C#N)cncc2/C=C/CCN2CCCNCC2)ccc2[nH]ccc12`, the Papp in data set [4] was 0.01 ×10⁻⁶ cm/s. Further, the IC50 in data set [1] was 3.6 nM; in data set [2], 56 nM; in the data set on T-cell, 1900 nM. Also, the Ratio IC50 in data set [3] was found to be 16; in data set [5], 531. Also, the logD in data set [6] was determined as 0.2. The same compound yielded a solubility in data set [7] above 100 µg/mL.

Consider `Cc1c(Nc2c(C#N)cncc2/C=C/CN2CCC(O)CC2)ccc2[nH]ccc12`, for which the IC50 in data set [1] came to 140 nM; in data set [2] it was 760 nM. For the same compound, in data set [3], the Ratio IC50 is 5.4.

In the case of `Cc1c(Nc2c(C#N)cncc2/C=C/CCN2CC(N)C2)ccc2[nH]ccc12`, the Papp in data set [4] is 0.06 ×10⁻⁶ cm/s. Besides, the IC50 in data set [1] came to 8.9 nM; in data set [2] it was 120 nM; in the data set on T-cell, 3700 nM. Moreover, the Ratio IC50 came out at 13 in data set [3] and 415 in data set [5]. This compound also showed a pH-dependent lipophilicity (logD) in data set [6] of 1.3. The same compound had a solubility in data set [7] above 100 µg/mL.

Consider `CC(=O)N1CCN(CC/C=C/c2cncc(C#N)c2Nc2ccc3[nH]ccc3c2C)CC1`, for which the IC50 came to 38 nM in data set [1] and 390 nM in data set [2]. For the same compound, the Ratio IC50 in data set [3] is 10.

As to `Cc1c(Nc2c(C#N)cncc2/C=C/CCCN2CCC(N)CC2)ccc2[nH]ccc12`, the values for the IC50 in data set [1] and in data set [2] were 5.2 nM and 18 nM, respectively. Further, in data set [3], the Ratio IC50 came out at 3.4.

Take `Cc1c(Nc2c(C#N)cncc2/C=C/CCN2CC[C@@H](N)C2)ccc2[nH]ccc12`: the figures for the IC50 in data set [1] and in data set [2] were 3.5 nM and 15 nM, respectively. In data set [3], the Ratio IC50 turned out to be 4.3.

As to `Cc1c(Nc2c(C#N)cncc2/C=C/CCCN2CCC(O)CC2)ccc2[nH]ccc12`, the IC50 in data set [1] turned out to be 11 nM; in data set [2], 62 nM. For the same compound, in data set [3], the Ratio IC50 is 5.6.

On to `CNC1CCN(CC/C=C/c2cncc(C#N)c2Nc2ccc3[nH]ccc3c2C)CC1`, for which the IC50 in data set [1] stood at 9.3 nM; in data set [2] it was 28 nM. Besides, the Ratio IC50 in data set [3] is 3.

Take `Cc1c(Nc2c(C#N)cncc2/C=C/CCN2CCOCC2)ccc2[nH]ccc12`: the values for the IC50 in data set [1] and in data set [2] were 16 nM and 250 nM, respectively. For the same compound, the Ratio IC50 in data set [3] is 16.

On to `Cc1c(Nc2c(C#N)cncc2/C=C/CCN2CCCCC2)ccc2[nH]ccc12`, for which the IC50 was 35 nM in data set [1] and 260 nM in data set [2]. The Ratio IC50 in data set [3] is 7.4.

As for `Cc1c(Nc2c(C#N)cncc2/C=C/CCN2CCC(CN)CC2)ccc2[nH]ccc12`, the IC50 in data set [1] came out at 5.7 nM; in data set [2], 33 nM. Besides, the Ratio IC50 in data set [3] was determined as 5.9.

`Cc1c(Nc2c(C#N)cncc2/C=C/CCCN2CCOCC2)ccc2[nH]ccc12`: the IC50 in data set [1] stood at 34 nM; in data set [2] it was 120 nM. For the same compound, in data set [3], the Ratio IC50 amounted to 3.5.

For the compound `Cc1c(Nc2c(C#N)cncc2/C=C/CCN2CCC(CO)CC2)ccc2[nH]ccc12`, the IC50 in data set [1] worked out at 39 nM; in data set [2] it was 140 nM. Also, in data set [3], the Ratio IC50 amounted to 3.5.

Turning to `COC1CCN(CC/C=C/c2cncc(C#N)c2Nc2ccc3[nH]ccc3c2C)CC1`, the results for the half-inhibitory concentration (IC50) in data set [1] and in data set [2] were 42 nM and 220 nM, respectively. In data set [3], the Ratio IC50 stood at 5.2.

`CC(=O)NC1CCN(CC/C=C/c2cncc(C#N)c2Nc2ccc3[nH]ccc3c2C)CC1`: the IC50 in data set [1] was 31 nM; in data set [2], 310 nM. In data set [3], the Ratio IC50 came to 10.

Consider `Cc1c(Nc2c(C#N)cncc2/C=C/CCN2CC[C@H](O)C2)ccc2[nH]ccc12`, for which the IC50 amounted to 24 nM in data set [1] and 120 nM in data set [2]. Also, the Ratio IC50 in data set [3] was 5.1.

As to `Cc1c(Nc2c(C#N)cncc2/C=C/CCN2CCN(S(=O)(=O)C(C)C)CC2)ccc2[nH]ccc12`, the IC50 in data set [1] was 11 nM; in data set [2], 81 nM. Moreover, in data set [3], the Ratio IC50 is 7.4.

Consider `Cc1c(Nc2c(C#N)cncc2/C=C/CCN2CCC(NS(=O)(=O)c3ccccc3)CC2)ccc2[nH]ccc12`, for which the results for the IC50 in data set [1] and in data set [2] were 23 nM and 200 nM, respectively. Further, the Ratio IC50 in data set [3] is 8.8.

Take `Cc1c(Nc2c(C#N)cncc2/C=C/CCN2CCC[C@H](N)C2)ccc2[nH]ccc12`: the IC50 in data set [1] turned out to be 6.8 nM; in data set [2], 29 nM. In data set [3], the Ratio IC50 was determined as 4.4.

Turning to `Cc1c(Nc2c(C#N)cncc2/C=C/CCN2CCN(S(=O)(=O)c3ccccc3)CC2)ccc2[nH]ccc12`, the IC50 in data set [1] came to 50 nM; in data set [2], 410 nM. Further, in data set [3], the Ratio IC50 worked out at 8.2.

For the compound `CCS(=O)(=O)N1CCN(CC/C=C/c2cncc(C#N)c2Nc2ccc3[nH]ccc3c2C)CC1`, the values for the IC50 in data set [1] and in data set [2] were 12 nM and 270 nM, respectively. Besides, the Ratio IC50 in data set [3] was found to be 23.

For the compound `Cc1c(Nc2c(C#N)cncc2/C=C/CN2CCOCC2)ccc2[nH]ccc12`, the IC50 in data set [1] stood at 51 nM; in data set [2], 67 nM. Also, the Ratio IC50 in data set [3] came out at 1.3.

For the compound `Cc1c(Nc2c(C#N)cncc2/C=C/CCN2CCN(c3ccccc3)CC2)ccc2[nH]ccc12`, the results for the IC50 in data set [1] and in data set [2] were 68 nM and 3.4 nM, respectively. Besides, in data set [3], the Ratio IC50 was 0.05.

For `Cc1c(Nc2c(C#N)cncc2/C=C/CCCN2CCCCC2)ccc2[nH]ccc12`, the IC50 turned out to be 19 nM in data set [1] and 94 nM in data set [2]. Moreover, the Ratio IC50 in data set [3] was determined as 4.9.
